These results are taken from ChEMBL document CHEMBL1129424, “Heterocyclic amides: inhibitors of acyl-CoA:cholesterol O-acyl transferase with hypocholesterolemic activity in several species and antiatherosclerotic activity in the rabbit” (J Med Chem, 1996).

The test system of assay [1] is Oryctolagus cuniculus. Put plainly: Percent change in plasma total cholesterol at dose 1 mg/Kg in rabbits. Type of assay: functional. The method in brief:
(§1)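 Injured cholesterol-fed rabbits: diet of 0.5% cholesterol, 3% peanut oil, 3% coconut oil for 9 weeks (1 week before, 8 weeks after surgery), producing thoracic aortic and iliac-femoral lesions. Doses 1, 5 or 25 mg/kg. Thoracic aortic lesion coverage, plasma total cholesterol and triglycerides given as percent change versus control; Student's t-test, p < 0.05.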

Assay [2] relates to Oryctolagus cuniculus. Nature of the assay: Percent change in TC relative to untreated controls at 5 mg/Kg in cholesterol fed rabbits (CFR).
The test system of a further assay is Canis familiaris. Nature of the assay: CDOG represents the C-fed female Beagle dog model, data expressed as percent change in TC relative to untreated controls at compound concentration of 10 mg/Kg. It counts as functional, Canis lupus familiaris. The method in brief: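 Cholesterol-fed female Beagle dogs given bulk drug in capsules daily before meals for 1 week at 10 mg/kg. Plasma total cholesterol compared before and after treatment.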

The subject of assay [3] is Oryctolagus cuniculus. Nature of the assay: Percent change in plasma triglyceride levels at dose 5 mg/Kg in rabbits. Type of assay: functional. The method in brief: as §1
For assay [4], the target named is T1, Sterol O-acyltransferase 1 (Rattus norvegicus) (UniProt O70536).
T1 sequence (whole entry): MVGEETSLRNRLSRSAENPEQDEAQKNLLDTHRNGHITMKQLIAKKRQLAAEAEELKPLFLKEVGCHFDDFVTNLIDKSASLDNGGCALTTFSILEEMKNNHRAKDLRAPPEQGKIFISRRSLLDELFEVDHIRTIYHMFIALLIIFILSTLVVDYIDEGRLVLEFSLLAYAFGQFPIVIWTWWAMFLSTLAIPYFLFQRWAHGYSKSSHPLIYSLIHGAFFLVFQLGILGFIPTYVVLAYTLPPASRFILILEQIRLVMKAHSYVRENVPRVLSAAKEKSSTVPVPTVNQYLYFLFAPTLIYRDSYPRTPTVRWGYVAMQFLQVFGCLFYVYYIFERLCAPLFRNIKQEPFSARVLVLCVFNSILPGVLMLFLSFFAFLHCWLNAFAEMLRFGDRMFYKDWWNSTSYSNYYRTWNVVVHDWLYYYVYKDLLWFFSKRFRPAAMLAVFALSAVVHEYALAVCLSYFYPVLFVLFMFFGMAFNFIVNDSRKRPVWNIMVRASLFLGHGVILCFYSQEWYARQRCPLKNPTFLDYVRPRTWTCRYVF
Nature of the assay: Compound at 25 mg/Kg was tested for the inhibition of rat liver microsomal Acyl coenzyme A:cholesterol acyltransferase 1 in plasma drawn from chow fed rabbits. It counts as cell-free. The method in brief: (§2)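 Male New Zealand white rabbits conditioned to meal feeding for 1 week, then given a meal containing drug at 25 mg/kg in 3% peanut oil/3% coconut oil vehicle. Plasma was sampled at 0, 1, 2 and 4 h and extracted into hexane, then redissolved in chloroform/methanol (2:1). It was assayed for liver microsomal ACAT inhibition against standards of compound spiked into rabbit plasma in DMSO.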

Assay [5] has as its target T1, Sterol O-acyltransferase 1 (Rattus norvegicus). Nature of the assay: Compound at 1 mg/Kg was tested for the inhibition of rat liver microsomal Acyl coenzyme A:cholesterol acyltransferase 1 in plasma drawn from chow fed rabbits. It counts as cell-free.
In assay [6] the test system is Rattus norvegicus. Put plainly: Percent change in total cholesterol in the acute cholesterol-fed rat model (APCC) of hypercholesterolemia at 3 mg/Kg. Type of assay: functional. The method, boiled down:
(§3)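 Acute rat model: compound given by gavage at 30 or 3 mg/kg in 1.5% carboxymethylcellulose/0.2% Tween-20 in water (3-4 pm). Rats then fed overnight a diet with 5.5% peanut oil, 1.5% cholesterol, 0.5% cholic acid. Result is percent decrease in plasma total cholesterol versus controls.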

For assay [7], the system named is Oryctolagus cuniculus. Nature of the assay: Percent change in TC relative to untreated controls at 25 mg/Kg in cholesterol fed rabbits (CFR).
Assay [8] deals with Oryctolagus cuniculus. Put plainly: Percent change in plasma triglyceride levels at dose 25 mg/Kg in rabbits. Type of assay: functional. The method, boiled down:
as §1

The subject of assay [9] is Oryctolagus cuniculus. Put plainly: Percent change in lesion coverage relative to control in the thoracic aorta at dose 1 mg/Kg in rabbits. Type of assay: functional. The method, boiled down:
as §1

In assay [10] the target is T1, Sterol O-acyltransferase 1 (Rattus norvegicus). Nature of the assay: Compound at 5 mg/Kg was tested for the inhibition of rat liver microsomal Acyl coenzyme A:cholesterol acyltransferase 1 in plasma drawn from chow fed rabbits. Type of assay: cell-free.
Assay [11] concerns Rattus norvegicus. Nature of the assay: Percent change in total cholesterol in the acute cholesterol-fed rat model (APCC) of hypercholesterolemia at 30 mg/Kg. Type of assay: functional. The method, boiled down:
as §3

For assay [12], the target named is T2, Sterol O-acyltransferase 1 (Rattus norvegicus, UniProt O70536).
T2 sequence (O70536 whole entry): T1 sequence (whole entry)
Nature of the assay: Inhibition of Acyl coenzyme A:cholesterol acyltransferase 1 from rat liver microsomes. The method, boiled down: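 Microsomes isolated from livers of cholesterol-fed rats were incubated with compound and [1-14C]oleoyl-CoA to measure ACAT inhibition; IC50 reported in μM.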

The subject of assay [13] is Oryctolagus cuniculus. Put plainly: Percent change in plasma triglyceride levels at dose 1 mg/Kg in rabbits. It counts as functional. The method in brief: as §1
Assay [14] concerns the target T1, Sterol O-acyltransferase 1 (Rattus norvegicus). Put plainly: Inhibition of rat liver microsomal Acyl coenzyme A:cholesterol acyltransferase 1 from rabbit plasma after an oral dose of 25 mg/kg. It counts as cell-free. The method in brief: as §2
For assay [15], the system named is Oryctolagus cuniculus. Nature of the assay: Percent change in lesion coverage relative to control in the thoracic aorta at dose 5 mg/Kg in rabbits. Type of assay: functional. The method in brief:
as §1

Assay [16] in a line: Acyl coenzyme A:cholesterol acyltransferase inhibition in cell culture measured in murine IC-21 macrophages. The method in brief:
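Murine IC-21 macrophages preincubated 16 h in serum-free DMEM with albumin (20 μM) and phosphatidylserine/cholesterol vesicles; then compound in DMSO for 1 h, then 14C-sodium oleate added for 4 more h. Lipids extracted in hexane/2-propanol with [14C]cholesterol internal standard; neutral lipids separated by TLC, phosphorimaged; protein by Lowry. IC50 is the concentration giving 50% inhibition.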

In assay [17] the test system is Oryctolagus cuniculus. Nature of the assay: Percent change in plasma total cholesterol at dose 25 mg/Kg in rabbits. It counts as functional. The method, boiled down:
as §1

The subject of assay [18] is Oryctolagus cuniculus. Put plainly: Percent change in lesion coverage relative to control in the thoracic aorta at dose 25 mg/Kg in rabbits. Type of assay: functional. The method in brief:
as §1

For assay [19], the system named is Oryctolagus cuniculus. Nature of the assay: Percent change in plasma total cholesterol at dose 5 mg/Kg in rabbits. It counts as functional. The method, boiled down: as §1
For assay [20], the species on record is Rattus norvegicus. Nature of the assay: Compound was tested for the percent change in total cholesterol (TC) by chronic rat model. Type of assay: functional.

For `CCCCCCCCCCCCc1cc(C(C(=O)Nc2c(OC)cc(OC)cc2OC)c2ccccc2)on1` (stereo not given), the DeltaTC in the assay on Oryctolagus cuniculus [1] is -26%; in the assay on Oryctolagus cuniculus [2], -64%; with Rattus norvegicus [6], -68%; in the assay on Oryctolagus cuniculus [7], -76%; in the assay with Oryctolagus cuniculus [8] it was 168%; in the assay with Rattus norvegicus [11], -68%. In addition, the DeltaTC in the assay on Oryctolagus cuniculus [13] is on record as 1%; in the assay on Oryctolagus cuniculus [17] it was -26%; in the assay with Oryctolagus cuniculus [19], -32%. For the same compound, the CDOG in the assay with Canis familiaris is given as -44. The DeltaTG with Oryctolagus cuniculus [3] was 111%. In addition, the inhibition came out at 94% in assay [4], 0% in assay [5], 46% in assay [10] and 94% in assay [14]. Also, the values for the Activity in the assay on Oryctolagus cuniculus [9], with Oryctolagus cuniculus [15] and with Oryctolagus cuniculus [18] were -53%, -46% and -32%, respectively. Also, the values for the IC50 in assay [12] and in [16] were 15 nM and 170 nM, respectively. The CPCC in the assay filed under Rattus norvegicus [20] is listed as -65.
In turn, `CCCCCCCCCCCCc1cc(C(C(=O)Nc2c(C(C)C)cccc2C(C)C)c2ccccc2)no1` (stereo not given) gave an IC50 in [12] of 24 nM.
For the compound `CCCCCCCCCCCCc1cnn(C(C(=O)Nc2c(OC)cc(OC)cc2OC)c2ccccc2)c1` (stereo not given), the values for the DeltaTC with Rattus norvegicus [6] and in the assay with Rattus norvegicus [11] were -59% and -72%, respectively. In assay [12], the IC50 is 46 nM.
The matching figures for `CCCCCCCCCCCCc1cn(C(C(=O)Nc2c(OC)cc(OC)cc2OC)c2ccccc2)cn1` (stereo not given): -43%, -62% and 110 nM.
Take `CCCCCCCCCCCCc1cc(C(C(=O)Nc2ccc(F)cc2F)c2ccccc2)on1` (stereo not given): the DeltaTC with Rattus norvegicus [11] is given as -50%. In assay [12], this compound returned an IC50 of 51 nM.
Consider `CCCCCCCCCCCCc1noc(C(C(=O)Nc2c(OC)cc(OC)cc2OC)c2ccccc2)n1` (stereo not given), for which the DeltaTC is reported as -58% in the assay on Rattus norvegicus [6] and -60% in the assay on Rattus norvegicus [11]. This compound showed an IC50 in [12] of 31 nM.
Consider `CCCCCCCCCCC(C)(C)C(=O)Nc1c(OC)cc(OC)cc1OC` [CL-976], for which the DeltaTC in the assay on Oryctolagus cuniculus [8] is given as -7%; with Oryctolagus cuniculus [17], -24%. In the assay with Oryctolagus cuniculus [18], the Activity was -41%.
Turning to `CCCCCCCCCCCCc1cc(CC(=O)Nc2c(OC)cc(OC)cc2OC)on1`, the DeltaTC in the assay with Rattus norvegicus [6] is -42%; with Rattus norvegicus [11], -59%. This compound had an IC50 in [12] of 32 nM.
Turning to `CCCCCCCCCCCCc1cc(C(C(=O)Nc2c(C(C)C)cccc2C(C)C)c2ccccc2)on1` (stereo not given), the DeltaTC is given as -10% in the assay on Rattus norvegicus [6] and -52% in the assay with Rattus norvegicus [11]. Besides, inhibition in assay [12] was half-maximal at 19 nM (IC50).
On to `CCCCCCCCCCCCc1cc(C(C(=O)Nc2ccc(F)cc2F)c2ccccc2)no1` (stereo not given), for which the DeltaTC with Rattus norvegicus [11] is given as -29%. The compound also yielded an IC50 in [12] of 100 nM.
Regarding `CCCCCCCCCCCCc1cc(C(C)(C)C(=O)Nc2c(OC)cc(OC)cc2OC)no1`, in the assay with Rattus norvegicus [11], the DeltaTC is -40%. In addition, it took 150 nM to reach half-maximal inhibition in [12] (IC50).
As for `CCCCCCCCCCCCc1nc(C(C(=O)Nc2c(OC)cc(OC)cc2OC)c2ccccc2)no1` (stereo not given), the figures for the DeltaTC with Rattus norvegicus [6] and with Rattus norvegicus [11] were -56% and -54%, respectively. In assay [12], this compound had an IC50 of 31 nM.
`CCCCCCCCCCCCc1cc(C(C(=O)Nc2c(OC)cc(OC)cc2OC)c2ccccc2)no1` (stereo not given): the DeltaTC in the assay on Oryctolagus cuniculus [1] is given as -17%; in the assay on Oryctolagus cuniculus [2], -66%; in the assay with Rattus norvegicus [6], -50%; in the assay on Oryctolagus cuniculus [8], 157%; in the assay on Rattus norvegicus [11], -72%; in the assay with Oryctolagus cuniculus [13], 24%. The DeltaTC with Oryctolagus cuniculus [17] and in the assay with Oryctolagus cuniculus [19] was -27% throughout. The same compound came in with a CDOG in the assay on Canis familiaris of -44. In the assay on Oryctolagus cuniculus [3], this compound displayed a DeltaTG of 66%. The inhibition in assay [4] is 92%; in assay [5], 0%; in assay [10] it was 68%; in [14], 92%. Moreover, the Activity in the assay with Oryctolagus cuniculus [9] is -20%; in the assay on Oryctolagus cuniculus [15] it was -29%; with Oryctolagus cuniculus [18], -36%. In addition, the figures for the IC50 in assay [12] and in assay [16] were 22 nM and 310 nM, respectively. In addition, the CPCC in the assay filed under Rattus norvegicus [20] was -61.
Regarding `CCCCCCCCCCCCc1nnc(C(C(=O)Nc2c(C(C)C)cccc2C(C)C)c2ccccc2)o1` (stereo not given), the DeltaTC in the assay on Rattus norvegicus [6] was -23%; in the assay with Rattus norvegicus [11] it was -64%. Further, it took 14 nM to reach half-maximal inhibition in [12] (IC50).
In the case of `CCCCCCCCCCCCc1nnc(C(C(=O)Nc2c(OC)cc(OC)cc2OC)c2ccccc2)o1` (stereo not given), the DeltaTC is given as -64% in the assay with Rattus norvegicus [6] and -57% in the assay on Rattus norvegicus [11]. The 50% inhibitory concentration (IC50) in assay [12] was determined as 17 nM; in assay [16] it was 48 nM. Also, the inhibition in assay [14] was found to be 21%. In the assay listed under Rattus norvegicus [20], this compound yielded a CPCC of -39.
Regarding `CCCCCCCCCCCCc1cn(C(C(=O)Nc2c(OC)cc(OC)cc2OC)c2ccccc2)nn1` (stereo not given), the DeltaTC in the assay with Rattus norvegicus [6] is recorded as -66%; with Rattus norvegicus [11], -69%. Besides, the IC50 in assay [12] came out at 22 nM; in assay [16], 54 nM. For the same compound, the inhibition in assay [14] stood at 12%.
Consider `CCCCCCCCCCCCc1cc(C2(C(=O)Nc3c(OC)cc(OC)cc3OC)CCCC2)no1`, for which the DeltaTC in the assay with Rattus norvegicus [11] was -29%. Moreover, half-maximal inhibition in assay [12] (IC50) required 100 nM.
